Compound activity deposited in PubChem BioAssay by several laboratories.
Hits are enriched below; roughly 1.1% of the tested compounds scored in any of these assays.
Tb hexokinase: Trypanosoma brucei hexokinase 1 inhibitors, primary screen, biochemical, G6PDH-coupled NADH absorbance, MLSCN library; hexokinase 1 [Trypanosoma brucei]; recombinant TbHK1, G6PDH-coupled NADH A340; inhibition, % at 10 µM; 0.11% of 220,000 active; AID 1430, 2008;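 active means inhibition of 50% or more in the single-dose primary screen; inactive means inhibition below 50%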
Diaphorase act: compounds boosting diaphorase resazurin reduction – biochemical, uHTS, resorufin fluorescence, counter-screen for diaphorase-coupled primary assays, primary screen | activation factor at 20 µM | 0.005% of 190,000 active | Diaphorase/resazurin coupled assay, 16 min; active compounds read high; 1 = vehicle wells, 0 = NADH-free wells;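 active means diaphorase activity raised at least twofold by the compound at 20 µM; inactive means activation factor below 2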
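System – purified diaphorase enzyme from Clostridium kluyveri · Input – enzyme 0.07 U/mL final · Also added – final NADH 0.114 mM, resazurin 0.1 mM · Measured by – fluorescence of resorufin, 544 nm excitation, 590 nm emission · Timing – 16 min enzyme reaction, ambient temperature · Measure – resorufin increase flagging diaphorase activators or reducers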
Diaph inh CS: diaphorase inhibitors and chemical oxidizers, primary screen, counter-screen for diaphorase-coupled primary assays, biochemical, uHTS, resorufin fluorescence; 0.69% of 190,000 active; inhibition, % at 20 µM; AID 1217, 2008; diaphorase resazurin-to-resorufin fluorescence, NADH, 16 min; bacterial (C. kluyveri) enzyme, not human;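 active means primary screen inhibition at 20 µM above a set limit, cut at about 50% in these data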;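 further: plate controls were DMSO with full reaction for no effect and wells lacking NADH for full effect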
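Assay system: diaphorase enzyme from Clostridium kluyveri. Quantity: enzyme working solution with 0.14 U/mL diaphorase. Schedule: reaction incubation of 16 min at room temperature. Technique: resorufin fluorescence, excitation 544 nm, emission 590 nm. Controls: No-NADH positive control and DMSO neutral control.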
PMI act: activators of human PMI, primary screen, biochemical, fluorescence intensity, near-Km mannose 6-phosphate. Mannose-6-phosphate isomerase (Homo sapiens), P34949. purified human PMI, coupled resazurin fluorescence, 20 min; active compounds read high; 1 = vehicle control, 0 substrate-free wells. activation factor at 20 µM. 0.005% of 190,000 active. AID 1214, 2008;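 active means activation factor of 2 or more at 20 µM, relative to plate controls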
Target sequence (P34949 whole entry, looked up): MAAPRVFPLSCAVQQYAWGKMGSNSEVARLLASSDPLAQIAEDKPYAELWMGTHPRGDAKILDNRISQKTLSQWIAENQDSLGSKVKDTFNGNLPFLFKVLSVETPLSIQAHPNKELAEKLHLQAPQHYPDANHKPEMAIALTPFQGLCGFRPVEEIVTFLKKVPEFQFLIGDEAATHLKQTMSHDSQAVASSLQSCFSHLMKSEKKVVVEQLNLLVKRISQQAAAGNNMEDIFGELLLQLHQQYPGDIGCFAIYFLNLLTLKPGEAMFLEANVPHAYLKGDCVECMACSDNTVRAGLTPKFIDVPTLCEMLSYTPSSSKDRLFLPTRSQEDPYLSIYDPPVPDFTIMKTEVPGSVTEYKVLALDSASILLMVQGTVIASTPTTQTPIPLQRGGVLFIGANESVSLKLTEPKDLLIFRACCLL
PMI act satM6P: human PMI activators, high substrate, primary screen, biochemical, fluorescence intensity, near-saturating mannose 6-phosphate; coupled PMI enzyme assay, resazurin fluorescence, 20 min; active compounds read high; 1 = untreated enzyme, 0 = substrate-free blank; activation factor at 20 µM; 0.34% of 190,000 active; AID 1216, 2008;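 active means activation factor of 2 or more at 20 µM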
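Test system: human PMI in coupled enzyme assay; Input: PMI at 15 ng/mL final; Medium: HEPES buffer, pH 7.4; Schedule: 20 min incubation at room temperature; Technique: resorufin fluorescence at Ex 544/Em 590 nm; Compound: 20 µM single dose; Probe or stimulus: Near-saturating mannose-6-phosphate, 1.0 mM.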
G6PDH CS: L. mesenteroides G6PDH inhibitors, counter-screen for G6PDH-coupled screening assays, biochemical, Leuconostoc mesenteroides enzyme | Purified L. mesenteroides G6PDH, diaphorase/resazurin coupled fluorescence, 45 min | inhibition, % at 5 µM | 0.12% of 200,000 active; in the data active means inhibition above about 50%
* hit, by the source's call.

COc1ccc(O)c(N)c1 was read as Tb hexokinase 1.5, Diaphorase act 0.4, Diaph inh CS 61.8*, PMI act 0.8, PMI act satM6P 1 and G6PDH CS 42.4.
`CN(C)c1ccc(C(=S)N2CCOCC2)cc1Br` gave Tb hexokinase 3.0, Diaphorase act 0.9, Diaph inh CS 10.3, PMI act 1.9, PMI act satM6P 2.6* and G6PDH CS 5.9.
CCOC(=O)c1ccc(N=NN(C)C)cc1 was read as Tb hexokinase -47.3.
`CCCCCCCCn1c(N2CCN(c3cccc(Cl)c3)CC2)nc2c1c(=O)[nH]c(=O)n2C` gave Tb hexokinase -0.8, Diaphorase act 0.9, Diaph inh CS 12.3, PMI act 0.9, PMI act satM6P 0.9 and G6PDH CS 16.9.
For C/C(=N\NC(=O)c1ccc(Cl)cc1)c1ccc(Br)s1 the results were Tb hexokinase -3.5, Diaphorase act 1.1, Diaph inh CS -10.7, PMI act 1.1, PMI act satM6P 1.1 and G6PDH CS 6.7.
Screening Cc1[nH]c2ccccc2c1/C=N/Nc1ccc(F)cc1F returned Tb hexokinase -6.6, Diaphorase act 0.8, Diaph inh CS 15.4, PMI act 1.5, PMI act satM6P 2.1* and G6PDH CS -15.7.
Screening COCCN(CCOC)C(=O)COC(=O)c1ccc(Cl)c(S(=O)(=O)N(C)c2ccccc2)c1 returned Tb hexokinase -7.4, Diaphorase act 0.8, Diaph inh CS 18.6, PMI act 1, PMI act satM6P 1 and G6PDH CS -1.2.
C/C(=N\Nc1nc(-c2ccccc2)cs1)c1cccs1 was read as Tb hexokinase 8.1, Diaphorase act 1, Diaph inh CS -0.6, PMI act 1.6, PMI act satM6P 2.2* and G6PDH CS 10.1.
Screening O=C(N/N=C/c1nn(-c2ccccc2)cc1-c1ccc(Cl)cc1)c1ccncc1 returned Tb hexokinase -26.3, Diaphorase act 0.9, Diaph inh CS 10.8, PMI act 0.9, PMI act satM6P 1 and G6PDH CS 5.1.
Cc1ccc(N/N=C(\C#N)C(N)=S)c(C)c1 was read as Tb hexokinase -9.3, Diaphorase act 1.1, Diaph inh CS -9.9, PMI act 1.8, PMI act satM6P 3* and G6PDH CS 6.7.
For Cc1ccc(N2C(=O)[C@@H]3[C@H](C2=O)[C@H]2C=C(C(=O)c4ccccc4)C=CN2[C@@H]3C(=O)c2ccc(Cl)cc2)cc1 the results were Tb hexokinase -7.1, Diaphorase act 0.8, Diaph inh CS 22.4, PMI act 1.6, PMI act satM6P 2.1* and G6PDH CS 7.0.
COc1cc(CNc2ccc3[nH]c(=O)[nH]c3c2)cc(Br)c1OCC(=O)NC(C)(C)C was read as Tb hexokinase -6.5, Diaphorase act 0.6, Diaph inh CS 40.1, PMI act 0.7, PMI act satM6P 0.7 and G6PDH CS 2.4.
O=C(Cc1ccccc1)NNC(=O)Cc1ccccc1 was read as Tb hexokinase -6.2, Diaphorase act 1, Diaph inh CS -2.1, PMI act 1, PMI act satM6P 1.1 and G6PDH CS -1.3.
Screening O=c1sc(/C=N/Nc2ccccc2)c(Cl)n1Cc1ccccc1 returned Tb hexokinase -5.3, Diaphorase act 0.8, Diaph inh CS 21.1, PMI act 1.4, PMI act satM6P 2.1* and G6PDH CS 6.2.
CSc1nnc(-c2ccco2)c(-c2ccco2)n1 was read as Tb hexokinase -15.5, Diaphorase act 0.4, Diaph inh CS 60.9*, PMI act 1.2, PMI act satM6P 1.6 and G6PDH CS 26.8.
Screening C#CCOCCOCCOCCNc1nc(N2CCN(C(=O)C(Cc3ccc(O)cc3)n3cc(C(N)C(C)CC)nn3)CC2)nc(N2CCN(C(=O)C(Cc3ccc(O)cc3)n3cc(C(N)C(C)CC)nn3)CC2)n1 (configuration not stated) returned Tb hexokinase 1.7, Diaphorase act 1.1, Diaph inh CS -5.6, PMI act 1.1, PMI act satM6P 1.1 and G6PDH CS 13.3.
Cc1nn(CCC(=O)NNC(=S)Nc2ccc([N+](=O)[O-])cc2)c(C)c1[N+](=O)[O-] was read as Tb hexokinase -3.4, Diaphorase act 0.1, Diaph inh CS 85.6*, PMI act 0.9, PMI act satM6P 0.9 and G6PDH CS 1.5.
`COc1ccc(N=C(NN)c2ccc3ccccc3n2)cc1` gave Tb hexokinase -8.8, Diaphorase act 0.9, Diaph inh CS 12.6, PMI act 1.8, PMI act satM6P 2.3* and G6PDH CS 5.6.
Screening O=c1c(Cl)c(O)c2cccc3c4ccccc4n1c23 returned Tb hexokinase -19.7, Diaphorase act 0.5, Diaph inh CS 52.3*, PMI act 0.8, PMI act satM6P 1.1 and G6PDH CS 2.7.
Screening Nc1[nH][nH]c(=O)c1N=Nc1cccc(Cl)c1 returned Tb hexokinase -21.6, Diaphorase act 0.9, Diaph inh CS 10.9, PMI act 1, PMI act satM6P 1 and G6PDH CS 8.3.
Screening CNC(=O)c1ccc(CNC(=O)OCc2ccccc2)cc1 returned Tb hexokinase 3.0, Diaphorase act 0.9, Diaph inh CS 9.5, PMI act 1, PMI act satM6P 1 and G6PDH CS 2.3.
O=C(CSc1nnnn1-c1ccc(F)cc1)c1ccc(O)c(O)c1 was read as Tb hexokinase -4.8, Diaphorase act 0.5, Diaph inh CS 50.1*, PMI act 0.7, PMI act satM6P 1 and G6PDH CS 13.7.
`COc1cc(/C(C)=N/Nc2ccc(C(=O)O)cc2)cc(OC)c1OC` gave Tb hexokinase -14.8, Diaphorase act 0.9, Diaph inh CS 10.8, PMI act 1.6, PMI act satM6P 2.1* and G6PDH CS 3.4.
c1ccc2c(Cn3ccnc3)c[nH]c2c1 was read as Tb hexokinase -1.7, Diaphorase act 0.9, Diaph inh CS 12.4, PMI act 0.9, PMI act satM6P 0.9 and G6PDH CS 2.6.
For O=[N+]([O-])c1cccc(N/N=C/c2cccc(O)c2O)c1 the results were Tb hexokinase -12.7, Diaphorase act 0.5, Diaph inh CS 52.0*, PMI act 0.7, PMI act satM6P 0.6 and G6PDH CS 25.3.
Screening CCn1c(CNC(=O)Cc2ccc(OC)cc2)nnc1SCC(=O)c1ccccc1 returned Tb hexokinase 0.7, Diaphorase act 0.9, Diaph inh CS 8.2, PMI act 1.7, PMI act satM6P 2.5* and G6PDH CS 16.7.
For O=C(CSc1n[nH]c(=O)[nH]c1=O)c1ccc([N+](=O)[O-])cc1 the results were Tb hexokinase -8.9.
N#C/C(=C\c1coc2ccc(O)cc2c1=O)C(=O)Nc1nc2ccccc2s1 was read as Tb hexokinase -8.3.
